Only some compounds are listed: those with a hit (about 3.7% of all), similar ones and a draw of the others.
OX1R antag-1 – antagonists of human orexin 1 receptor (OX1R). OX1R-expressing cells, FRET antagonist read-out. Orexin/Hypocretin receptor type 1 (Homo sapiens), O43613. AID 485270, 2010. inhibition, % at 6.6 µM. 1.8% of 330,000 active; in the data active = inhibition mostly above about 38%, no sharp cut-off; inactive = mostly below about 40%;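 note: 0% = agonist challenge alone and 100% = reference antagonist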
Target sequence (O43613 whole entry, looked up): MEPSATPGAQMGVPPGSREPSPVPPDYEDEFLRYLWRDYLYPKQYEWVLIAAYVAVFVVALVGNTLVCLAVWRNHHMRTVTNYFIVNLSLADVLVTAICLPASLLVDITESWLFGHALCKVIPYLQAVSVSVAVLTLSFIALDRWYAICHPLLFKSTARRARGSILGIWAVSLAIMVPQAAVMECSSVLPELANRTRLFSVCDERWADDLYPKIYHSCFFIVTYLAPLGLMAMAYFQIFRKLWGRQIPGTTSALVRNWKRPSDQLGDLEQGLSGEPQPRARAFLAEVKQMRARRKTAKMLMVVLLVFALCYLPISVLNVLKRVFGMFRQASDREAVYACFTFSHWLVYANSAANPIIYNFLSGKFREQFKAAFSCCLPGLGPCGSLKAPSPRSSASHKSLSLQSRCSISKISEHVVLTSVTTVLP
GPR7 antag – GPR7 receptor antagonists, primary screen, cell-based, fluorescence, single concentration; GPR7-expressing cells, fluorescence antagonist assay; inhibition, % at 4.4 µM; 1.1% of 290,000 active; AID 1861, 2009; in the data active = inhibition above about 16%, passing the limit was not always enough;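 note: cells stimulated with the agonist NPW; 0% = agonist with vehicle and 100% = vehicle without agonist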
Target sequence (P48145 whole entry, looked up): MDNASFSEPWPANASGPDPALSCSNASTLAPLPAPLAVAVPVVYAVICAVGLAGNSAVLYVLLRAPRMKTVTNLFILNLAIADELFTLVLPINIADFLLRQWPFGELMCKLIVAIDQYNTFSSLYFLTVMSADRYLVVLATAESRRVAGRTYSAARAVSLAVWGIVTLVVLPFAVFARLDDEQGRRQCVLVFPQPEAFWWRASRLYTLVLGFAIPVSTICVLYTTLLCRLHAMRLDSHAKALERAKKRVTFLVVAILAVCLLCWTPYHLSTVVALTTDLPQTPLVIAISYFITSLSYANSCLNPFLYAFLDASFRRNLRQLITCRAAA
EP2 mod – EP2 receptor modulators, cAMP readout, primary screen, cell-based, HTRF cAMP, PGE2 stimulation. EP2-expressing cells, cAMP HTRF FRET, PGE2 co-stimulation. 0.83% of 260,000 active. induction, % at 25 µM. Prostaglandin E2 receptor EP2 subtype (Homo sapiens), P43116;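 active = compounds whose cAMP rise, as percent of the full-agonist control response, exceeds 60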;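 note: rat C6 glioma line stably carrying human EP2 under a CMV promoter; the protocol text gives 20 µM as final concentration; 100% = response of wells given 1 µM PGE2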
OX1R antag-2 – OX1R (HCRTR1) antagonists, primary screen, fluorescence, CHO/OX1R cells, Fluo-8 calcium, orexin A | inhibition, % at 5 µM | Fluo-8 calcium fluorescence | 0.43% of 330,000 active;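 active = inhibition above its plate's threshold, mean inhibition of all tested compounds on the plate plus 3 SD, cut at about 37% in these data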;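 note: 0% = orexin A challenge wells and 100% = SB-334867-A antagonist wells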
CHO parental Ca – ATP-evoked calcium signal inhibitors, parental CHO, primary screen, counter-screen for OX1R antagonist project, cell-based, fluorescence, Fluo-8 calcium dye | inhibition, % at 5.6 µM | 0.63% of 330,000 active | parental CHO-K1, ATP-induced calcium, Fluo-8 fluorescence;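 active = inhibition above that plate's mean sample inhibition plus 3 SD, cut at about 26% in these data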;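 note: 0% = ATP-challenged DMSO wells and 100% = DMSO wells without ATP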
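Material: parental CHO cells / Compound: single nominal dose of 5.6 µM per compound / Signal: Fluo-8 fluorescence / Replicates: singlicate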
PGE2 EP2 inh – human EP2 receptor antagonists, primary screen, TR-FRET cAMP, C6 glioma cells | AID 1422, 2008 | 0.52% of 260,000 active | C6 glioma cells expressing human EP2; cells stimulated with saturating PGE2 | Prostaglandin E2 receptor EP2 subtype (Homo sapiens), P43116 | inhibition, % at 25 µM;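 active = percent inhibition above 40 after rounding to a whole number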;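 note: rat C6 glioma host cells with rolipram phosphodiesterase inhibitor present; the protocol text gives 20 µM as final concentration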
* = called active by the depositor; . = no result shown; ! = a repeat was not active.

SMILES | OX1R antag-1 | GPR7 antag | EP2 mod | OX1R antag-2 | CHO parental Ca | PGE2 EP2 inh
CCC/C(O)=C1\C(=O)CC(C)(C)CC1=NCc1ccccc1 | 8.1 | 0.3 | 6.4 | -21.5 | -12.8 | 2.9
COc1ccc(/C=N/Nc2ncccc2[N+](=O)[O-])c(OC)c1 | 49.7* | -15.6 | 5.7 | -7.5 | -13.3 | -0.3
C=CCn1c(SCC(=O)Nc2sccc2C(N)=O)nc2sc(CC)cc2c1=O | 40.8 | -1.9 | -52.1 | 7.6 | 0.3 | 2.3
COc1cc(C(=O)N2CCN(Cc3ccc4c(c3)OCO4)CC2)c([N+](=O)[O-])cc1OC | 11.5 | -11.1 | . | -3.5 | -2.8 | .
O=C(OCC(=O)N1CCCCC1)c1ccc2c(c1)C(=O)N(Cc1ccco1)C2=O | 32.6* | . | . | -6.8 | -16.2 | .
O=C(CSc1ccc(-c2nc3ccccc3[nH]2)cn1)Nc1cccc(F)c1 | . | . | -91.5 | . | . | 49.1*
O=C(NCCCN1CCOCC1)c1cc(Cl)ccc1Cl | 7.2 | -9.4 | . | -10.6 | -7.8 | .
COc1ccc(CCNCc2csc3nc4ccccc4n23)cc1OC | 52.7* | 6.0 | 17.7 | 28.7 | 27.1 | 11.5
O=C1NN=C(c2ccc(Cl)cc2)CC1c1cccc(Cl)c1 (centres undefined) | 11.7 | -3.7 | -24.0 | -0.5 | -17.4 | 8.1
CC(C)c1nc2ccc(Br)cn2c1NC1CCCC1 | 25.7 | -12.8 | 64.9* | -25.7 | -18.1 | 0.2
Cc1ccc2c(c1)C=CC(C)N2C(=O)c1ccccc1 (centres undefined) | 22.8 | -1.6 | 64.1* | 0.9 | -6.4 | 6.5
C/C(COc1ccccc1)=N\NC(=O)c1nnn(-c2nonc2N)c1CSc1ccccc1 | 60.2* | -0.8 | . | -2.7 | -2.1 | .
COc1cccc(CNC(=O)c2ccc3c(c2)N(C)CCS3)c1OC | 6.3 | -2.3 | . | -21.8 | -14.1 | .
COc1cccc(-c2nc(CS(=O)(=O)CC(=O)Nc3ccccc3Cl)c(C)o2)c1 | 51.3* | -3.8 | . | 5.1 | -19.1 | .
O=C(CCn1ccc2cc(S(=O)(=O)N3CCCC3)ccc21)NCCc1ccccc1 | 13.3 | 1.8 | . | -17.4 | -12.8 | .
c1ccc(CCNc2nc(-c3ccncc3)nc3ccccc23)cc1 | 7.9 | -10.8 | -28.9 | -25.3 | -28.8 | 45.8*
Cc1cccc(OCC(=O)NNc2c3ccccc3nc3ccccc23)c1 | 40.8* | -10.3 | -35.0 | 14.9 | -8.2 | 16.7
CCCCCc1ccc(OCCOCCn2c[n+](C)c3ccccc32)c(CCCCC)c1 | . | 39.8* | -54.9 | . | . | 21.7
CCOc1cc(CNCCc2ccc(S(N)(=O)=O)cc2)cc(Cl)c1OCc1ccccc1 | -3.6 | 21.0 | -33.2 | 54.9* | 58.4* | 10.9
O=C1C(=O)N(CCN2CCOCC2)C(c2cccnc2)/C1=C(/O)c1ccccc1 (centres undefined) | 6.8 | 0.6 | 9.6 | -4.4 | 16.9 | 2.7
CCOc1ccc(-n2c(C)cc(/C=N\NC(=O)CC(=O)NC3CCCCC3)c2C)cc1 | 3.9 | -8.8 | 18.9 | -29.9 | -13.2 | 8.0
CCCCOc1ccc(N(CC(=O)NC(C)(C)CC)C(=O)CCC(=O)Nc2ccccn2)cc1 | -3.0 | 5.6 | 33.0 | -29.3 | -15.0 | 11.4
O=C1Nc2ccccc2C1=Nc1ccc(S(=O)(=O)Nc2nccs2)cc1 | 8.4 | -10.0 | -18.7 | 0.7 | -4.0 | 46.0*!
Cc1ccccc1-c1n[nH]c(=S)o1 | -12.7 | -10.4 | 40.6 | -13.9 | -15.2 | 29.1
Cc1nc(N2CCN(C(=O)c3ccco3)CC2)c(C#N)c2c1CCCC2 | 8.8 | 3.7 | . | -28.0 | -11.7 | .
SMILES | OX1R antag-1 | GPR7 antag | EP2 mod | OX1R antag-2 | CHO parental Ca | PGE2 EP2 inh
CCOC(=O)C1CCN(C(=O)c2ccc(OCC(=O)Nc3cccc(C(F)(F)F)c3)cc2)CC1 | 34.7 | -9.0 | . | -1.7 | 4.7 | .
c1ccc2oc(CCc3nc4ccccc4o3)nc2c1 | 16.5 | . | . | -12.0 | -12.9 | 7.3
COc1ccc2c(c1)C(=O)[C@H](O)[C@@H](c1ccc(OC)c(Br)c1)O2 | 38.4 | 4.7 | 22.6 | -21.6 | 7.2 | 7.1
CNC(=O)c1c(NC(=O)c2nc3ccccc3s2)sc2c1CCC2 | 44.0* | -1.2 | -6.6 | -8.0 | -6.2 | 10.6
Cc1noc(C)c1CCC(=O)N1CCCC(CCC(=O)NCc2ccc(F)c(F)c2)C1 (centres undefined) | 9.1 | 8.8 | 8.8 | -18.5 | -10.6 | 9.1
CCCSc1nc(N2CCOCC2)c2c(c1C#N)CC(C)(C)SC2 | 1.7 | 5.6 | 64.6* | -12.7 | -17.6 | 12.7
Cc1cc(Nc2ccccc2)c2c([N+](=O)[O-])cc(C)c(C)c2n1 | 23.4 | -17.8 | 46.5 | -33.2 | -33.8 | 8.8
COc1ccc(CN(C(=O)CSc2nnc(-c3c[nH]c4ccccc34)o2)c2ccc(F)cc2)cc1OC | 81.5* | 5.6 | -48.6 | 34.0 | 34.8* | 32.3
COCCNC(=O)Cn1cc(C(C)=O)c2ccccc21 | . | . | -7.8 | . | . | 10.4
CC1(C)Oc2cc(N)c([N+](=O)[O-])cc2O1 | 42.8 | -16.8 | 13.7 | -9.5 | 10.5 | 16.0
Cc1csc(NC(=O)COCC(=O)O)c1-c1nc2ccccc2s1 | 52.5* | -3.7 | -26.1 | 7.3 | -1.7 | 10.6
CCOc1ccc(-n2cnc3sc4c(c3c2=O)CCCC4)cc1 | 6.8 | -7.3 | 0.4 | -42.3 | -21.8 | 5.1
O=C(CSc1nnnn1-c1ccccc1)Nc1ccc(Cl)cc1 | 10.6 | 1.2 | 8.4 | -2.5 | -7.7 | 3.1
COC(=O)CCS(=O)(=O)c1cc(Cl)ccc1Cl | 0.4 | -3.9 | -59.1 | 7.4 | -3.4 | 4.5
COc1ccc(Cl)cc1NC(=O)CN(C)C1CCCCC1 | 19.1 | -2.9 | 22.9 | -26.6 | -27.0 | 8.5
CCC(C)C(NC(=O)[C@@H](NC(=O)c1ccccc1F)C(C)C)C(=O)OC (some centres undefined) | 12.6 | 3.1 | -0.3 | -27.0 | -11.4 | 17.3
COC(=O)/C=C1/C(=O)N(C(C)=O)c2ccccc21 | . | . | -50.6 | . | . | 71.0*
NC(=O)c1ccc[n+]([C@@H]2O[C@H](COP(=O)([O-])OP(=O)(O)OC[C@H]3O[C@@H](n4cnc5c(N)ncnc54)[C@H](OP(=O)(O)O)[C@@H]3O)[C@@H](O)[C@H]2O)c1 | . | . | 70.9* | . | . | 9.5
CN(C)Cc1cc(C(C)(C)C)cc(C(C)(C)C)c1O | 0.1 | -13.2 | 10.2 | -6.8 | -8.0 | 10.6
CCc1noc(C)c1C(=O)Nc1nc(-c2ccc(NC(C)=O)cc2)cs1 | 57.9* | . | . | -1.3 | -3.5 | .
O=C(CN1CCOCC1)Nc1ccccc1C(=O)O | 4.3 | -5.4 | -5.0 | -8.8 | -2.0 | 125.8*!

From PubChem BioAssay
